In ChEMBL document CHEMBL1139268, “Camphor sulfonamide derivatives as novel, potent and selective CXCR3 antagonists” (Bioorg Med Chem Lett, 2009):
Values after ≈ are worked out from the molar mass of the structure shown.

What was measured:
[1] = biological target: T1, C-X-C chemokine receptor type 3 (Homo sapiens, UniProt P49682); assay: Antagonist activity at human recombinant CXCR3 receptor expressed in CHO-K1 cells assessed as human IP10-induced calcium flux by FLIPR assay; assay type: functional, cell-based
T1 sequence (P49682 whole entry): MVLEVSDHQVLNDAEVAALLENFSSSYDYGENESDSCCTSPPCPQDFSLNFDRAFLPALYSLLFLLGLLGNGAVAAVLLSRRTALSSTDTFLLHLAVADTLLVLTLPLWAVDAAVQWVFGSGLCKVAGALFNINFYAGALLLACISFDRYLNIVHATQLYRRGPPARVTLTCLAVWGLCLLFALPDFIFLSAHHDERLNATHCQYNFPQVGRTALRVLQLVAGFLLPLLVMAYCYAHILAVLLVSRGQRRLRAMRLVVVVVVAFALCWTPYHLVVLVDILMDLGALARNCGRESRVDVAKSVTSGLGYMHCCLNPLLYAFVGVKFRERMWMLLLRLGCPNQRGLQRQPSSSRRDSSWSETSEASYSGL

[2] = biological target: T2, C-X-C chemokine receptor type 3 (Mus musculus, UniProt O88410); assay: Antagonist activity at mouse recombinant CXCR3 expressed in human U2OS cells; assay type: functional, cell-based
T2 sequence (O88410 whole entry): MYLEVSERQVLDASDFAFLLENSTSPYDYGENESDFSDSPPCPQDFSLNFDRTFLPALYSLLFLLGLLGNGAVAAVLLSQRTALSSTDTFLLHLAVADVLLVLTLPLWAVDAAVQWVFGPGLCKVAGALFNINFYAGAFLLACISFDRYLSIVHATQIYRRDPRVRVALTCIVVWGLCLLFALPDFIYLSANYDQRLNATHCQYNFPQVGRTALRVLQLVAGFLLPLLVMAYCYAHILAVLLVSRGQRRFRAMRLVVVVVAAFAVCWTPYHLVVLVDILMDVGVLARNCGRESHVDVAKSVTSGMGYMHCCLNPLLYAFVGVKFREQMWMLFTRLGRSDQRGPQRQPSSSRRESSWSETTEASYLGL
Procedure, shortened: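 Human U2OS cells were transiently transduced with a mixture of recombinant BacMam viruses, one expressing murine CXCR3 and one expressing chimeric G-protein Gqi5.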

[3] = biological target: T1, C-X-C chemokine receptor type 3; assay: Antagonist activity at human recombinant CXCR3 receptor assessed as human IP10-induced calcium mobilization by FLIPR assay; assay type: functional; settings: read-out: pA2 (converted)
[4] = Permeability across artificial membrane; assay type: ADME; settings: PAMPA; read-out: permeability
[5] = Aqueous solubility of the compound; assay type: physicochemical; settings: buffer

Row | IC50 [1] [nM] | SMILES | further results
1 | 1580 | CC1(C)[C@@H]2CC[C@]1(CS(=O)(=O)N1CCN(c3ccc(C(F)(F)F)cn3)CC1)C(=O)C2 | –
2 | 158 | CC1(C)[C@@H]2CC[C@@]1(CS(=O)(=O)N1CCN(c3ccc(C(F)(F)F)cn3)CC1)C(O)C2 (some centres undefined) | –
3 | 200 | CC1(O)C[C@H]2CC[C@]1(CS(=O)(=O)N1CCN(c3ccc(C(F)(F)F)cn3)CC1)C2(C)C (some centres undefined) | –
4 | 50.1 | C[C@H]1CN(S(=O)(=O)C[C@]23CC[C@H](CC2O)C3(C)C)CCN1c1ncc(C(F)(F)F)cc1F (some centres undefined) | IC50 [2]: 158 nM
5 | 63.1 | C[C@H]1CN(S(=O)(=O)C[C@]23CC[C@H](C[C@H]2O)C3(C)C)CCN1c1ncc(C(F)(F)F)cc1F | IC50 [2]: 1580 nM
6 | 251 | CC1(C)[C@@H]2CC[C@@]1(CS(=O)(=O)N1CCN(c3ccc(C(F)(F)F)cn3)CC1)C(=O)C2 | Kb [3]: 126 nM; IC50 [2]: 1260 nM
7 | 25100 | CC1(C)[C@@H]2CC[C@@]1(CS(=O)(=O)N1CCN(c3cc(C(F)(F)F)ccn3)CC1)C(=O)C2 | –
8 | 126 | C[C@H]1CN(S(=O)(=O)C[C@]23CC[C@H](CC2=O)C3(C)C)CCN1c1ncc(C(F)(F)F)cn1 | IC50 [2]: 1000 nM
9 | 39.8 | C[C@H]1CN(S(=O)(=O)C[C@]23CC[C@H](CC24OCCO4)C3(C)C)CCN1c1ncc(C(F)(F)F)cc1F | IC50 [2]: 1580 nM
10 | > 12600 | CC1(C)[C@@H]2CC[C@@]1(CS(=O)(=O)N1CCN(c3nc4ccccc4s3)CC1)C(=O)C2 | –
11 | 316 | CC1CN(S(=O)(=O)C[C@]23CC[C@H](CC2=O)C3(C)C)CCN1c1ccc(C(F)(F)F)cn1 (some centres undefined) | –
12 | 631 | CC1CN(c2ccc(C(F)(F)F)cn2)CCN1S(=O)(=O)C[C@]12CC[C@H](CC1=O)C2(C)C (some centres undefined) | –
13 | 6310 | C[C@@H]1CN(c2ccc(C(F)(F)F)cn2)[C@@H](C)CN1S(=O)(=O)C[C@]12CC[C@H](CC1=O)C2(C)C | –
14 | 158 | C[C@H]1CN(S(=O)(=O)C[C@]23CC[C@H](CC2=O)C3(C)C)CCN1c1ccc(C(F)(F)F)cn1 | IC50 [2]: 2510 nM
15 | 25100 | CC1(C)[C@@H]2CC[C@@]1(CS(=O)(=O)N1CCN(c3cccc(C(F)(F)F)n3)CC1)C(=O)C2 | –
16 | > 31600 | CC1(C)[C@@H]2CC[C@@]1(CS(=O)(=O)N1CCN(c3ccccn3)CC1)C(=O)C2 | –
17 | > 31600 | CC(=O)c1ccc(N2CCN(S(=O)(=O)C[C@]34CC[C@H](CC3=O)C4(C)C)CC2)nc1 | –
18 | 398 | CC1(C)[C@@H]2CC[C@@]1(CS(=O)(=O)N1CCN(c3ccc(C(F)(F)F)cn3)C(CO)C1)C(=O)C2 (some centres undefined) | –
19 | 316 | C[C@H]1CN(S(=O)(=O)C[C@]23CC[C@H](C[C@H]2O)C3(C)C)CCN1c1ccc(C(F)(F)F)cn1 | IC50 [2]: 631 nM
20 | 200 | CC1(C)[C@@H]2CC[C@@]1(CS(=O)(=O)N1CCN(c3ccc(C(F)(F)F)cn3)CC1)C1(C2)OCCO1 | –
21 | 3160 | CC1(C)[C@@H]2CC[C@@]1(CS(=O)(=O)N1CCN(c3ncc(C(F)(F)F)cc3[N+](=O)[O-])CC1)C(=O)C2 | –
22 | 158 | CC1(C)[C@@H]2CC[C@@]1(CS(=O)(=O)N1CCN(c3ncc(C(F)(F)F)cc3F)CC1)C(=O)C2 | IC50 [2]: 794 nM
23 | 501 | C[C@@H]1CN(S(=O)(=O)C[C@]23CC[C@H](CC2=O)C3(C)C)CCN1c1ncc(C(F)(F)F)cc1F | –
24 | > 31600 | CC(C)C1CN(S(=O)(=O)C[C@]23CC[C@H](CC2=O)C3(C)C)CCN1c1ccc(C(F)(F)F)cn1 (some centres undefined) | –
25 | > 31600 | CC1(C)[C@@H]2CC[C@@]1(CS(=O)(=O)N1CCN(c3ccc(C(F)(F)F)cn3)C(c3ccccc3)C1)C(=O)C2 (some centres undefined) | –
26 | 794 | CCNC(=O)NC1C[C@H]2CC[C@]1(CS(=O)(=O)N1CCN(c3ccc(C(F)(F)F)cn3)CC1)C2(C)C (some centres undefined) | –
27 | 316 | CC1(C)[C@@H]2CC[C@@]1(CS(=O)(=O)N1CCN(c3ncc(C(F)(F)F)cn3)CC1)C(=O)C2 | –
28 | 631 | CC1(C)[C@@H]2CC[C@@]1(CS(=O)(=O)N1CCN(c3ncc(Br)cn3)CC1)C(=O)C2 | –

Row | IC50 [1] [nM] | SMILES | further results
29 | > 31600 | CC1(C)[C@@H]2CC[C@@]1(CS(=O)(=O)N1CCN(c3ccc(C#N)cn3)CC1)C(=O)C2 | –
30 | 6310 | CC1(C)[C@@H]2CC[C@@]1(CS(=O)(=O)N1CCCN(c3ccc(C(F)(F)F)cn3)CC1)C(=O)C2 | –
31 | 15800 | CC1(C)[C@@H]2CC[C@@]1(CS(=O)(=O)NC1CCN(c3ccc(C(F)(F)F)cn3)CC1)C(=O)C2 | –
32 | > 31600 | CN(CCN(C)S(=O)(=O)C[C@]12CC[C@H](CC1=O)C2(C)C)c1ccc(C(F)(F)F)cn1 | –
33 | 2000 | CC1(C)[C@@H]2CC[C@@]1(CS(=O)(=O)N1CCN(c3ccc(C(F)(F)F)cc3F)CC1)C(=O)C2 | –
34 | > 31600 | Cc1ccc(N2CCN(S(=O)(=O)C[C@]34CC[C@H](CC3=O)C4(C)C)CC2)nc1 | –
35 | 316 | CC1(C)[C@@H]2CC[C@@]1(CS(=O)(=O)N1CCN(c3nc(Cl)c(C(F)(F)F)cc3Cl)CC1)C(=O)C2 | –
36 | > 31600 | CC1(C)[C@@H]2CC[C@@]1(CS(=O)(=O)N1CCN(c3ccc(C(F)(F)F)cc3)CC1)C(=O)C2 | –
37 | 316 | CC1(C)[C@@H]2CC[C@@]1(CS(=O)(=O)N1CCN(c3ncc(C(F)(F)F)cc3F)[C@H](CO)C1)C(=O)C2 | Papp [4]: 56 ×10⁻⁶ cm/s; solubility [5]: 40 µg/mL (≈ 81 µM); IC50 [2]: 6310 nM
38 | 158 | C[C@H]1CN(S(=O)(=O)C[C@]23CC[C@H](CC2O)C3(C)C)CCN1c1ccc(C(F)(F)F)cn1 (some centres undefined) | IC50 [2]: 631 nM
39 | 31.6 | C[C@H]1CN(S(=O)(=O)C[C@]23CC[C@H](C[C@@H]2O)C3(C)C)CCN1c1ccc(C(F)(F)F)cn1 | IC50 [2]: 200 nM
40 | 631 | CC1(C)[C@@H]2CC[C@@]1(CS(=O)(=O)N1CCN(c3ccc(C(F)(F)F)cn3)CC1)C(NS(C)(=O)=O)C2 (some centres undefined) | –
41 | 398 | CC1(C)[C@@H]2CC[C@@]1(CS(=O)(=O)N1CCN(c3ncc(C(F)(F)F)cc3Cl)CC1)C(=O)C2 | –
42 | 251 | CC1(C)[C@@H]2CC[C@@]1(CS(=O)(=O)N1CCN(c3ccc(C(F)(F)F)c(Cl)n3)CC1)C(=O)C2 | –
43 | 794 | CC1(C)[C@@H]2CC[C@@]1(CS(=O)(=O)N1CCN(c3ccc(C(F)(F)F)cn3)CC1)C(N)C2 (some centres undefined) | –
44 | 2000 | CC(=O)NC1C[C@H]2CC[C@]1(CS(=O)(=O)N1CCN(c3ccc(C(F)(F)F)cn3)CC1)C2(C)C (some centres undefined) | –
45 | 1580 | CC1(C)[C@@H]2CC[C@@]1(CS(=O)(=O)N1CCN(c3ccc(Br)cn3)CC1)C(=O)C2 | –
46 | 15800 | CC1(C)[C@@H]2CC[C@@]1(CS(=O)(=O)N1CCN(c3cc4ccccc4cn3)CC1)C(=O)C2 | –
47 | 7940 | CCNC1C[C@H]2CC[C@]1(CS(=O)(=O)N1CCN(c3ccc(C(F)(F)F)cn3)CC1)C2(C)C (some centres undefined) | –
48 | 794 | CC1(C)[C@@H]2CC[C@@]1(CS(=O)(=O)N1CCN(c3ccc(C(F)(F)F)cn3)CC1)C(F)C2 (some centres undefined) | –
49 | > 31600 | CC1(C)[C@@H]2CC[C@@]1(CS(=O)(=O)N1CCN(c3ncccc3C(F)(F)F)CC1)C(=O)C2 | –
50 | 501 | C[C@@H]1CN(S(=O)(=O)C[C@]23CC[C@H](CC2=O)C3(C)C)CCN1c1ccc(C(F)(F)F)cn1 | –
51 | 631 | CCC1CN(S(=O)(=O)C[C@]23CC[C@H](CC2=O)C3(C)C)CCN1c1ccc(C(F)(F)F)cn1 (some centres undefined) | –
52 | > 31600 | CC1(C)[C@@H]2CC[C@@]1(CS(=O)(=O)N1CCN(c3ccc([N+](=O)[O-])cn3)CC1)C(=O)C2 | –
53 | 5010 | CC1(C)[C@@H]2CC[C@@]1(CS(=O)(=O)N1CCN(c3ccc(C(F)(F)F)nn3)CC1)C(=O)C2 | –
54 | > 31600 | CC1(C)[C@@H]2CC[C@@]1(CS(=O)(=O)N1C[C@@H]3C[C@H]1CN3c1ccc(C(F)(F)F)cn1)C(=O)C2 | –
55 | 31600 | CC1(C)[C@@H]2CC[C@@]1(CS(=O)(=O)N1CCC(Nc3ccc(C(F)(F)F)cn3)CC1)C(=O)C2 | –
